# Columns and labels:
# Type in all cases: functional
# NCI/ADR-RES = assay: Growth inhibition of human NCI/ADR-RES cells at 10 uM after 48 hrs by sulforhodamine B assay; conditions: read-out: GI
# Outline: (§1)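 NCI one-dose primary screen at 10 (printed mM) across the 60-line panel. Cells in RPMI 1640 with 5% FBS and 2 mM L-glutamine, plated at 5000–40,000 cells/well and incubated 24 h before dosing. Exposure 48 h at 37 °C, 5% CO2. Adherent cells were fixed with cold TCA, suspension cells fixed after settling. SRB stain, absorbance 515 nm. Reported as percent growth of treated cells relative to control.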
# IGROV-1 = assay: Growth inhibition of human IGROV1 cells at 10 uM after 48 hrs by sulforhodamine B assay; conditions: IGROV-1, 48 h, read-out: GI; outline: as §1
# HCT-15 [1] = assay: Growth inhibition of human HCT15 cells at 10 uM after 48 hrs by sulforhodamine B assay; conditions: HCT-15, 48 h, read-out: GI; outline: as §1
# TK-10 = assay: Growth inhibition of human TK10 cells at 10 uM after 48 hrs by sulforhodamine B assay; conditions: TK-10, 48 h, read-out: GI
# Outline: (§2)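 NCI-60 single-dose screen. Cells grown in RPMI 1640 with 5% FBS and L-glutamine, plated at 5000–40,000 cells/well by doubling time, and preincubated 24 h at 37 °C, 5% CO2. Compound stocks in DMSO, added at one concentration, then incubated 48 h. Adherent cells fixed with cold TCA (10% final), stained with 0.4% SRB, dye solubilized in 10 mM Tris base, A515 read. Reported as percent growth relative to untreated control.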
# ACHN = assay: Growth inhibition of human ACHN cells at 10 uM after 48 hrs by sulforhodamine B assay; conditions: read-out: GI; outline: as §1
# NCI-H460 = assay: Cytotoxicity against human NCI-H460 cells after 48 hrs by sulforhodamine B assay; conditions: NCI-H460, 48 h
# Outline: (§3)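 NCI 60-panel screen. Cells were grown in RPMI 1640 with 5% FBS and L-glutamine and plated at 5000–40,000 cells/well according to doubling time. They were preincubated 24 h at 37 °C, 5% CO2, then exposed 48 h to five 10-fold dilutions. Adherent cells were fixed with cold TCA, final 10%; suspension cells were fixed after settling. Cells were stained with 0.4% SRB and read at 515 nm. Tz/C/Ti growth curves gave GI50, TGI and LC50.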
# OVCAR-3 = assay: Growth inhibition of human OVCAR3 cells at 10 uM after 48 hrs by sulforhodamine B assay; conditions: OVCAR-3, 48 h, read-out: GI; outline: as §1
# SK-MEL-5 = assay: Cytotoxicity against human SK-MEL-5 cells after 48 hrs by sulforhodamine B assay; conditions: SK-MEL-5, 48 h; outline: as §3
# RPMI-8226 = assay: Growth inhibition of human RPMI8226 cells at 10 uM after 48 hrs by sulforhodamine B assay; conditions: RPMI-8226, 48 h, read-out: GI; outline: as §1
# CAKI-1 = assay: Growth inhibition of human Caki1 cells at 10 uM after 48 hrs by sulforhodamine B assay; conditions: CAKI-1, 48 h, read-out: GI; outline: as §1
# SK-MEL-28 = assay: Cytotoxicity against human SK-MEL-28 cells after 48 hrs by sulforhodamine B assay; conditions: SK-MEL-28, 48 h; outline: as §3
# HCT-116 = assay: Growth inhibition of human HCT116 cells at 10 uM after 48 hrs by sulforhodamine B assay; conditions: HCT-116, 48 h, read-out: GI; outline: as §1
# HCC 2998 = assay: Cytotoxicity against human HCC2998 cells after 48 hrs by sulforhodamine B assay; conditions: HCC 2998, 48 h; outline: as §3
# OVCAR-4 [2] = assay: Cytotoxicity against human OVCAR4 cells after 48 hrs by sulforhodamine B assay; conditions: OVCAR-4, 48 h; outline: as §3
# SF-295 = assay: Cytotoxicity against human SF295 cells after 48 hrs by sulforhodamine B assay; conditions: SF-295, 48 h; outline: as §3
# [3] = Cytotoxicity against human Hs 578T cells after 48 hrs by sulforhodamine B assay; outline: as §3
# HCT-15 [4] = assay: Cytotoxicity against human HCT15 cells after 48 hrs by sulforhodamine B assay; conditions: HCT-15, 48 h; outline: as §3
# HT-29 = assay: Growth inhibition of human HT-29 cells at 10 uM after 48 hrs by sulforhodamine B assay; conditions: HT-29, 48 h, read-out: GI; outline: as §1
# T47D = assay: Cytotoxicity against human T47D cells after 48 hrs by sulforhodamine B assay; outline: as §3
# CCRF-CEM = assay: Cytotoxicity against human CCRF-CEM cells after 48 hrs by sulforhodamine B assay; outline: as §3
# KM12 [5] = assay: Growth inhibition of human KM12 cells at 10 uM after 48 hrs by sulforhodamine B assay; conditions: KM12, 48 h, read-out: GI; outline: as §1
# KM12 [6] = assay: Cytotoxicity against human KM12 cells after 48 hrs by sulforhodamine B assay; conditions: KM12, 48 h; outline: as §3
# U-251 = assay: Growth inhibition of human U251 cells at 10 uM after 48 hrs by sulforhodamine B assay; conditions: U-251, 48 h, read-out: GI; outline: as §2
# HOP-92 = assay: Cytotoxicity against human HOP92 cells after 48 hrs by sulforhodamine B assay; conditions: HOP-92, 48 h; outline: as §3
# MCF7 = assay: Cytotoxicity against human MCF7 cells after 48 hrs by sulforhodamine B assay; conditions: MCF7, 48 h; outline: as §3
# OVCAR-4 [7] = assay: Growth inhibition of human OVCAR4 cells at 10 uM after 48 hrs by sulforhodamine B assay; conditions: OVCAR-4, 48 h, read-out: GI; outline: as §1
# [8] = Growth inhibition of human Hs 578T cells at 10 uM after 48 hrs by sulforhodamine B assay; conditions: read-out: GI; outline: as §1
# HL-60(TB) = assay: Cytotoxicity against human HL-60(TB) cells after 48 hrs by sulforhodamine B assay; conditions: HL-60, 48 h
# Outline: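 NCI 60-panel five-dose assay. Cells are grown in RPMI 1640 with 5% FBS and L-glutamine. They are plated at 5000–40,000 cells/well according to doubling time and pre-incubated 24 h at 37 °C, 5% CO2. DMSO-stock compound is added at five 10-fold or ½-log dilutions for 48 h. Settled suspension cells are fixed, then SRB-stained and read at 515 nm. Percent growth is computed from time-zero, control and treated absorbances, and LC50 is taken where protein falls 50% below the starting level.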
# [9] = read-out: LC50 (the source's name)
smiles,measurement,setting,value
O=C(CCc1nnc(-c2ccc(Cl)cc2Cl)o1)c1nc2ccccc2[nH]1,inhibition of growth at 10 µM,NCI/ADR-RES,36.7%
same,inhibition of growth at 10 µM,IGROV-1,42.4%
same,inhibition of growth at 10 µM,HCT-15 [1],18.5%
same,inhibition of growth at 10 µM,TK-10,36%
same,inhibition of growth at 10 µM,ACHN,18.7%
same,GI50,NCI-H460,4.99 µM
same,TGI,NCI-H460,28.6 µM
same,CC50,NCI-H460; [9],100 µM
same,inhibition of growth at 10 µM,OVCAR-3,33.6%
same,GI50,SK-MEL-5,2.88 µM
same,TGI,SK-MEL-5,14.9 µM
same,CC50,SK-MEL-5; [9],64.6 µM
same,inhibition of growth at 10 µM,RPMI-8226,69.1%
same,inhibition of growth at 10 µM,CAKI-1,40.2%
same,GI50,SK-MEL-28,12.7 µM
same,TGI,SK-MEL-28,42.7 µM
same,CC50,SK-MEL-28; [9],100 µM
same,inhibition of growth at 10 µM,HCT-116,77.9%
same,GI50,HCC 2998,6.52 µM
same,TGI,HCC 2998,32.3 µM
same,CC50,HCC 2998; [9],100 µM
same,GI50,OVCAR-4 [2],5.93 µM
same,TGI,OVCAR-4 [2],100 µM
same,CC50,OVCAR-4 [2]; [9],100 µM
same,GI50,SF-295,5.98 µM
same,TGI,SF-295,42.9 µM
same,CC50,SF-295; [9],100 µM
same,GI50,[3],9.71 µM
same,TGI,[3],93.9 µM
same,CC50,[3]; [9],100 µM
same,GI50,HCT-15 [4],5.13 µM
same,TGI,HCT-15 [4],48.6 µM
same,CC50,HCT-15 [4]; [9],100 µM
same,inhibition of growth at 10 µM,HT-29,90.6%
same,GI50,T47D,3.34 µM
same,TGI,T47D,60 µM
same,CC50,T47D; [9],100 µM
same,GI50,CCRF-CEM,4.86 µM
same,TGI,CCRF-CEM,66 µM
same,CC50,CCRF-CEM; [9],100 µM
same,inhibition of growth at 10 µM,KM12 [5],71.3%
same,GI50,KM12 [6],3.16 µM
same,TGI,KM12 [6],11 µM
same,CC50,KM12 [6]; [9],100 µM
same,inhibition of growth at 10 µM,U-251,47.5%
same,GI50,HOP-92,1.77 µM
same,TGI,HOP-92,15.8 µM
same,CC50,HOP-92; [9],100 µM
same,GI50,MCF7,4.57 µM
same,TGI,MCF7,100 µM
same,CC50,MCF7; [9],100 µM
same,inhibition of growth at 10 µM,OVCAR-4 [7],41.2%
same,inhibition of growth at 10 µM,[8],17.7%
same,GI50,HL-60(TB),2.23 µM
same,TGI,HL-60(TB),19.3 µM
same,CC50,HL-60(TB); [9],100 µM
